Data on 1 compound can be found in ChEMBL document CHEMBL4622996, “Discovery of Vixotrigine: A Novel Use-Dependent Sodium Channel Blocker for the Treatment of Trigeminal Neuralgia” (ACS Med Chem Lett, 2020).

For data set [1], the target named is Cytochrome P450 2D6 (Homo sapiens, UniProt P10635). Nature of the data set: Inhibition of CYP2D6 (unknown origin). The class given is ADME.
In data set [2] the target is T1, Cytochrome P450 2C8 (Homo sapiens, UniProt P10632).
T1 sequence (P10632 whole entry): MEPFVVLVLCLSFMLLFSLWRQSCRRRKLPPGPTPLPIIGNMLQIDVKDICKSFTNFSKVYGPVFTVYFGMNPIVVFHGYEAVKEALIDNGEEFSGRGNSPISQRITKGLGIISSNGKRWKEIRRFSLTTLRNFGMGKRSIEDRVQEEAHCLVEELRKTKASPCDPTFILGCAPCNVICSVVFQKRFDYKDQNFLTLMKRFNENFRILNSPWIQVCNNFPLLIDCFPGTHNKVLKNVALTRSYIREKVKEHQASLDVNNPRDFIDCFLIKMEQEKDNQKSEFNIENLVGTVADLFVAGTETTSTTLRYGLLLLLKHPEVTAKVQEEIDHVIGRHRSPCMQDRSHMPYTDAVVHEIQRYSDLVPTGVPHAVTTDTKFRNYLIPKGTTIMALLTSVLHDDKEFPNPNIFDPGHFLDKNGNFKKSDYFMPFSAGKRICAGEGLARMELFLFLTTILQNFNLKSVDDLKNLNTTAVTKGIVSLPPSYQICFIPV
Nature of the data set: Inhibition of CYP2C8 (unknown origin). The class given is ADME.

Data set [3] can be described thus: Free plasma concentration in rat model of chronic constriction injury-induced neuropathic pain at 0.5 mg/kg, po BID administered 22 days post surgery and measured on day 8 at 0.5 hrs post-dose. As to conditions: in vivo; call rule not given here. The format is ADME, organism-based. The gist of the method:
(§1)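 Chronic constriction injury neuropathic pain model in rat; oral dosing at 0.5 or 5 mg/kg BID starting day 22; mechanical allodynia read after 6 and 8 days of dosing; gabapentin 30 mg/kg po BID as positive control. Free plasma levels sampled on day 8, 0.5 h postdose.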

Data set [4] can be described thus: Cmax in monkey at 3 mg/kg, po. The format is ADME, organism-based, Macaca mulatta. Also noted: dose 3 mg/kg, route oral. Particulars: rhesus monkey, in vivo.
The nature of data set [5]: Toxicity in rat assessed as sedation by measuring spontaneous locomotor activity at 60 mg/kg, po. The class given is organism-based. As to conditions: in vivo. The gist of the method:
(§2)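 Male rats, spontaneous locomotor activity test; oral doses 60, 100 or 300 mg/kg given 30 min before the session; plasma sampled 60 min postdose at 60 mg/kg.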

Data set [6] concerns the target T2, Solute carrier organic anion transporter family member 1B3 (Homo sapiens, UniProt Q9NPD5).
T2 sequence (Q9NPD5 whole entry): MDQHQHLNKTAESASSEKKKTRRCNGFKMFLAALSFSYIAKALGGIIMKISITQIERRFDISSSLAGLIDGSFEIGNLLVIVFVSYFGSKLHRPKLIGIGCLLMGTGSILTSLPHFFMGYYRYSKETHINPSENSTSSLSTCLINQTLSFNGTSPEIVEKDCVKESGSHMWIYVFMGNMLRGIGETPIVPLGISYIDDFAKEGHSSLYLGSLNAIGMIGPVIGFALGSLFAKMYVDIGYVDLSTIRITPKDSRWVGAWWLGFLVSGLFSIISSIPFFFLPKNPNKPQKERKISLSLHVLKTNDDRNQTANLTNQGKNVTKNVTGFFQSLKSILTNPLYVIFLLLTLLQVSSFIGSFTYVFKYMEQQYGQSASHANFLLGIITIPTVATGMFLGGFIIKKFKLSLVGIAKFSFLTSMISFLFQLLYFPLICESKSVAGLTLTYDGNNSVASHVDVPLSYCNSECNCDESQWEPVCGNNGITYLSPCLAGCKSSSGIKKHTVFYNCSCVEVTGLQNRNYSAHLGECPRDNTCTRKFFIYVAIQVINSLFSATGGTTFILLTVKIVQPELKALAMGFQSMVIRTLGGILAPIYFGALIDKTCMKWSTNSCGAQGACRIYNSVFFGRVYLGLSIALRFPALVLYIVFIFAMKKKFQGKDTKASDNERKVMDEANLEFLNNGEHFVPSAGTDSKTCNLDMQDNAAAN
Nature of the data set: Inhibition of OATP1B3 (unknown origin).

A short description of data set [7]: Total blood clearance in monkey blood at 0.5 mg/kg, iv. Particulars: rhesus monkey. The format is ADME, organism-based, Macaca mulatta.
A short description of data set [8]: Plasma concentration in rat after measuring the spontaneous locomotor activity at 60 mg/kg, po measured after 60 mins post dose. The format is ADME, organism-based. The gist of the method: as §2
A short description of data set [9]: Tmax in rat at 3 mg/kg, po. The format is ADME, organism-based. Particulars: in vivo.
Data set [10] deals with Cytochrome P450 2C19 (Homo sapiens, UniProt P33261). As to the kind of experiment: Inhibition of CYP2C19 (unknown origin). The format is ADME.
Data set [11] is described as follows: Half life in rat at 0.5 mg/kg, iv. The class given is ADME, organism-based. Particulars: in vivo.
Data set [12] in a line: Tmax in dog at 3 mg/kg, po. Particulars: in vivo. The format is ADME, organism-based, Canis lupus familiaris.
In data set [13] the target is Sodium channel protein type 3 subunit alpha (Homo sapiens, UniProt Q9NY46). Nature of the data set: Inhibition of Nav1.3 (unknown origin) expressed in HEK293 cells assessed as 15% inhibition of sodium current incubated for 3 to 3.5 mins by electrophysiology assay. The format is cell-based. The gist of the method: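 HEK293 cells stably expressing NaV1.3, grown in DMEM-F12 with 10% FBS at 37 °C, dissociated at 50–70% confluency; IonWorksHT planar patch clamp at 21–23 °C, amphotericin perforated access; intracellular K-gluconate 100, KCl 40, MgCl2 3.2, EGTA 3, HEPES 5 mM, pH 7.3.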

Data set [14] can be described thus: Cmax in dog at 3 mg/kg, po. The format is ADME, organism-based, Canis lupus familiaris. Also noted: dose 3 mg/kg, route oral. As to conditions: in vivo.
For data set [15], the target named is T3, Cytochrome P450 1A2 (Homo sapiens, UniProt P05177).
T3 sequence (P05177 whole entry): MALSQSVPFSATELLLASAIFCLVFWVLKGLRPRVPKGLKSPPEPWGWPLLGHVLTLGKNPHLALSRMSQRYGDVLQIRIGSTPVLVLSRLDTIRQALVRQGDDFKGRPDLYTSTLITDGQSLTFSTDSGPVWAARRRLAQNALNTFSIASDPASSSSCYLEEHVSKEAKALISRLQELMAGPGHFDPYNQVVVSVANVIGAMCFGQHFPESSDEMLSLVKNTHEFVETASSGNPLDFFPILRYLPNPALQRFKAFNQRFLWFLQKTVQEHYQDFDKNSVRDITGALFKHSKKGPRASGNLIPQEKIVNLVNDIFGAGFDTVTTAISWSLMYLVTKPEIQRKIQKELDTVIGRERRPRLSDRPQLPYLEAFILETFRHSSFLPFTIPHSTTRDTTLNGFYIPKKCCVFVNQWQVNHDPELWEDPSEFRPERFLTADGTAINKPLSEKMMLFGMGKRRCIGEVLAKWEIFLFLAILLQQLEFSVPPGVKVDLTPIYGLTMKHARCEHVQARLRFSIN
As to the kind of experiment: Inhibition of CYP1A2 (unknown origin). The format is ADME.

The nature of data set [16]: Free plasma concentration in rat model of chronic constriction injury-induced neuropathic pain at 5 mg/kg, po BID administered 22 days post surgery and measured on day 8 at 0.5 hrs post-dose. The class given is ADME, organism-based. Particulars: in vivo. The gist of the method: as §1
Data set [17] can be described thus: Volume of distribution in steady state in dog at 0.5 mg/kg, iv. The format is ADME, organism-based, Canis lupus familiaris. As to conditions: in vivo, read-out: Vdss.
Data set [18] in a line: Tmax in monkey at 3 mg/kg, po. The class given is ADME, organism-based, Macaca mulatta. Particulars: rhesus monkey, in vivo.

Sequence of Sodium channel protein type 3 subunit alpha (Q9NY46 whole entry, looked up): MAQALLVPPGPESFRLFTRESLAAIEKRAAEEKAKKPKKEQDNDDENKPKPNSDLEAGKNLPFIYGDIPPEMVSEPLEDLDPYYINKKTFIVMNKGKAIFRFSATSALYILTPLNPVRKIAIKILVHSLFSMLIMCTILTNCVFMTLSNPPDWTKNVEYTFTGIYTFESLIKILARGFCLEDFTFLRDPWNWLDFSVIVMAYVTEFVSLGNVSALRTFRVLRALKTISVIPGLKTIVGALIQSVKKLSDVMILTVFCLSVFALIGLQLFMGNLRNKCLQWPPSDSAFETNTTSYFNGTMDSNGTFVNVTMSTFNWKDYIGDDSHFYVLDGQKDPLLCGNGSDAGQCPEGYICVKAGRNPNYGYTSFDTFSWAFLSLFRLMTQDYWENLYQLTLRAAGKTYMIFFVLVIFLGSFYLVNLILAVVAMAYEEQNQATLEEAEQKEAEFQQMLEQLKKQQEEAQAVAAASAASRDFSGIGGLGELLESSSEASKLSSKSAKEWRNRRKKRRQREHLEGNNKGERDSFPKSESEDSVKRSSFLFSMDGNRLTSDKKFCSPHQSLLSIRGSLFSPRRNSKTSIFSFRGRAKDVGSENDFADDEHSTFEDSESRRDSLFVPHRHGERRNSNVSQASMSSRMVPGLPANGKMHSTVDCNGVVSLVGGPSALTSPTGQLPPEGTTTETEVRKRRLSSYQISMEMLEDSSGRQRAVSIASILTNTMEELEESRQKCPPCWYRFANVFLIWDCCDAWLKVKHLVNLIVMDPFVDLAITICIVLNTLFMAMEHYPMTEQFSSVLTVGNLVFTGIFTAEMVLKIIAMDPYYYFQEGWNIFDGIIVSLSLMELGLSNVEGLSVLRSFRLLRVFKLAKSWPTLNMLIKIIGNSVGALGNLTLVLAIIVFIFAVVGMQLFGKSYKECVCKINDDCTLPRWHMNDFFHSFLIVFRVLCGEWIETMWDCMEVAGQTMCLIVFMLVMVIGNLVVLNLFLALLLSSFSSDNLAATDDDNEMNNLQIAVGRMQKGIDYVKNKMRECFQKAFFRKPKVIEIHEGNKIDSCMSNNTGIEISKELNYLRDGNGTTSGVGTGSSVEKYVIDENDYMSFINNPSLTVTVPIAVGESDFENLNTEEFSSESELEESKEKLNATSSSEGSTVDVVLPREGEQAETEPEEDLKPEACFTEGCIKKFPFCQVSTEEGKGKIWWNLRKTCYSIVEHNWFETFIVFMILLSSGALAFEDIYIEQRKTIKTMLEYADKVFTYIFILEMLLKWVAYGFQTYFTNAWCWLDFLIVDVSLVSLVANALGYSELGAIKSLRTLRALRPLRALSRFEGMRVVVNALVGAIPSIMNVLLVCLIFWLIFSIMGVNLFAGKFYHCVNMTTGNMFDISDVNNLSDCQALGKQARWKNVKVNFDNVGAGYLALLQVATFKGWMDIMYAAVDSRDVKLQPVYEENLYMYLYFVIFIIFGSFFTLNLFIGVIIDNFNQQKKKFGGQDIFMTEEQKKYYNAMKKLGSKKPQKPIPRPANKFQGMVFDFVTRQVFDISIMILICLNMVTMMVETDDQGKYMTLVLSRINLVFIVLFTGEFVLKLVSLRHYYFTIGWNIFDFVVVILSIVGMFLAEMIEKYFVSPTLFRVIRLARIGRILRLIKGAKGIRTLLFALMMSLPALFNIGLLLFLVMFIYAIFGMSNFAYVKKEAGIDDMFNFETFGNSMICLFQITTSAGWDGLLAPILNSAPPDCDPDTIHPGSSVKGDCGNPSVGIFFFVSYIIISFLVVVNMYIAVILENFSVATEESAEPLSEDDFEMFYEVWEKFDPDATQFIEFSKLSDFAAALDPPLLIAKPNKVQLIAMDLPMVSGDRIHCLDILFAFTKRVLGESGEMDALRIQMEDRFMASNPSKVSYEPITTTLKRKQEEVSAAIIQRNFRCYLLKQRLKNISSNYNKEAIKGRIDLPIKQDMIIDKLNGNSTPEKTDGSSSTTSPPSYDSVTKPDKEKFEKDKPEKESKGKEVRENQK
Sequence of Cytochrome P450 2C19 (P33261 whole entry): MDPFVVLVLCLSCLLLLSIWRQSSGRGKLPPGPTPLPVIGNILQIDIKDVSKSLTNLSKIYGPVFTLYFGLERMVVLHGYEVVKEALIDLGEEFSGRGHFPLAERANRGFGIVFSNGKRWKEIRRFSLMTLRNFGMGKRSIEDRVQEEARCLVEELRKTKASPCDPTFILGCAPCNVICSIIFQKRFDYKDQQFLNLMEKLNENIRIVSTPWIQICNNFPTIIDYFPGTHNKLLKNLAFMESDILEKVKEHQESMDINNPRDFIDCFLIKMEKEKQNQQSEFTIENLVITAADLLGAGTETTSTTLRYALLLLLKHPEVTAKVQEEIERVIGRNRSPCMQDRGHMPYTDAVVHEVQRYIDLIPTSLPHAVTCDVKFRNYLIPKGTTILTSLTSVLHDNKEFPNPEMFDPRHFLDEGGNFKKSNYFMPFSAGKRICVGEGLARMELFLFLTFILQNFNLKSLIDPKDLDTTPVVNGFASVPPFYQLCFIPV
Sequence of Cytochrome P450 2D6 (P10635 whole entry): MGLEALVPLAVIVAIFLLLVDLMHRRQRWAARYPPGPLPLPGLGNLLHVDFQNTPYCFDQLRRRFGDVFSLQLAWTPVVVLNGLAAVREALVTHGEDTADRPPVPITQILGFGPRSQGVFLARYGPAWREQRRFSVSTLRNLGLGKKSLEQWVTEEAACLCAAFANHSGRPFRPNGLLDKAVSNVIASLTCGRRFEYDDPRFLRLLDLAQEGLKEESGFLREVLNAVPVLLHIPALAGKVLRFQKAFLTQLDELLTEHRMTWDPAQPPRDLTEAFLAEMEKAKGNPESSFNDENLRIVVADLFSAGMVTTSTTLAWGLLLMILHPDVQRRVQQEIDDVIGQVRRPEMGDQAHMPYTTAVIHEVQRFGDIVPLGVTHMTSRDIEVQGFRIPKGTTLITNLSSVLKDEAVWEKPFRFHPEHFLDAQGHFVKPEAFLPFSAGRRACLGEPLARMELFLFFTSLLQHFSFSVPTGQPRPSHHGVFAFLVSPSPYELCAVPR

Take `Cl.NC(=O)[C@@H]1CC[C@H](c2ccc(OCc3ccccc3F)cc2)N1` [RAXATRIGINE HYDROCHLORIDE]: the IC50 is above 100 µM in data set [1], above 100 µM in data set [2], 79 µM in data set [10] and 13 µM in [15]. Further, the “Cp(f)” value came to 1.9 ng/mL in data set [3] and 23.4 ng/mL in [16]. The Cmax in data set [4] stood at 730 ng/mL; in [14], 705 ng/mL. Also, in data set [5], the Activity result is listed as “Non-Toxic”. Besides, in [6], the “inhibition (INH)” value is listed as “Not Active”. Also, in [7], the clearance is 5 mL/min/kg. In addition, the concentration at 1 h in data set [8] turned out to be 13100 ng/mL. Moreover, the Tmax in data set [9] came out at 30 min; in data set [12], 45 min; in data set [18], 120 min. This compound also had a half-life in data set [11] of 48 min. Also, the log(activity) in [13] is -5.5. Moreover, the Vd in data set [17] was determined as 2 L/kg.
